Experimental data reported in ChEMBL document CHEMBL5316296, “Indole Derivatives as New Structural Class of Potent and Antiproliferative Inhibitors of Monocarboxylate Transporter 1 (MCT1; SLC16A1)” (J Med Chem, 2023).
Activity calls are given as the source filed them. The calls are words filed in the database; no cut-off is given here.

Tests used:
[1] = target: T1, Monocarboxylate transporter 4 (Homo sapiens) (UniProt O15427); test: Inhibition of MCT4 in human MDA-MB-231 cells assessed as inhibition of acidic lactate extrusion by measuring reduction in pH at 10 uM incubated for 12 hrs by BCECF-AM dye based fluorescence spectrophotometric analysis; assay type: cell-based
T1 sequence (whole entry): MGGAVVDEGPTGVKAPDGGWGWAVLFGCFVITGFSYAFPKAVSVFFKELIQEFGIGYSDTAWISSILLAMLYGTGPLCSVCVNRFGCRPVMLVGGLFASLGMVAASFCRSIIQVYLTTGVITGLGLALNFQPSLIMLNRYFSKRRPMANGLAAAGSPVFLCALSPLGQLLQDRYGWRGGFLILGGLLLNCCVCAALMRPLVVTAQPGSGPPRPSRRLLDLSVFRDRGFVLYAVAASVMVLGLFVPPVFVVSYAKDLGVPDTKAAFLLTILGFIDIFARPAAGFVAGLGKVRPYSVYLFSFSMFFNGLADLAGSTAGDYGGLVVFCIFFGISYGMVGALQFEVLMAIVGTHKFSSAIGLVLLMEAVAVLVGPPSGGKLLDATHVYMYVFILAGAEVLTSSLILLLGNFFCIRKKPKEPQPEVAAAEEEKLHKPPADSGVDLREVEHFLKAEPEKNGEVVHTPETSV
In short: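 MDA-MB-231 cells (50,000/well) plated overnight, then treated with 10 μM compound for 12 h at 37 °C. Loaded with BCECF-AM (5 μM, 1 h), washed twice. Intracellular pH from emission ratio against per-plate calibration (pH 4.5–7.5 buffers with 10 μM nigericin and 10 μM valinomycin, 30 min, room temperature).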

NIH3T3 = test: Cytotoxicity against mouse NIH3T3 cells assessed as cell viability incubated for 72 hrs by MTT assay; assay type: toxicity, cell-based; settings: nih3t3, 72 h
In short: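 NIH/3T3 murine embryonic fibroblasts (5000/well) screened at 10 and 50 μM compound for 72 h at 37 °C, 5% CO2. MTT readout (1 h), DMSO-dissolved formazan read at 570 nm, 690 nm background. DMSO and culture medium define 0 and 100% viability; at least three independent experiments.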

[2] = Growth inhibition of human A549 cells expressing MCT1 at 50 uM incubated for 72 hrs by MTT assay relative to control; assay type: toxicity, cell-based; settings: read-out: GI
[3] = Antiproliferative activity against human A2780 ADR cells expressing ABCB1 assessed as growth inhibition incubated for 72 hrs by MTT assay; assay type: functional
A549 = test: Antiproliferative activity against human A549 cells expressing MCT1 assessed as effect on cell viability incubated for 72 hrs in the presence of glucose by MTT assay; assay type: functional, cell-based
In short: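 A-549 cells (5000/well) with compound over 72 h; glucose added every 12 h to give 25% or 50% of the original 4.5 g/L. Viability by MTT, absorbance 570 nm (690 nm background). DMSO and culture medium define 0 and 100%; at least three independent experiments.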

[4] = Induction of doxorubicin sensitization in human A549 cells expressing MCT1 assessed as doxorubicin GI50 at 50 nM incubated for 72 hrs by MTT assay; assay type: functional
In short: (§1)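 A-549 cells (~5000/well) given test compound at fixed 50, 100 or 500 nM plus doxorubicin dilution series 50 nM–50 μM. Incubated 72 h at 37 °C, 5% CO2, then MTT readout.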

[5] = Induction of doxorubicin sensitization in human A549 cells expressing MCT1 assessed as doxorubicin GI50 at 100 nM incubated for 72 hrs by MTT assay; assay type: functional; in short: as §1
[6] = Induction of doxorubicin sensitization in human A2780 ADR cells expressing ABCB1 assessed as doxorubicin at 1 uM incubated for 72 hrs by MTT assay; assay type: functional
In short: (§2)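 ABCB1-expressing A2780/ADR cells (grown in RPMI-1640 with 10% FBS) were exposed to a doxorubicin dilution series, with or without a fixed test-compound level of 1.0, 2.0, 3.5 or 5.0 μM. Viability was read by MTT, with DMSO as 0% and medium as 100%. GI50 values come from at least three independent experiments and are compared with doxorubicin alone on sensitive A2780 cells.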

[7] = Induction of doxorubicin sensitization in human A2780 ADR cells expressing ABCB1 assessed as doxorubicin at 2 uM incubated for 72 hrs by MTT assay; assay type: functional; in short: as §2
[8] = Induction of doxorubicin sensitization in human A2780 ADR cells expressing ABCB1 assessed as doxorubicin at 3.5 uM incubated for 72 hrs by MTT assay; assay type: functional; in short: as §2
[9] = Induction of doxorubicin sensitization in human A2780 ADR cells expressing ABCB1 assessed as doxorubicin at 5 uM incubated for 72 hrs by MTT assay; assay type: functional; in short: as §2
A2780 ADR = test: Induction of doxorubicin sensitization in human A2780 ADR cells expressing ABCB1 assessed as left shift of the concentration-effect curve at 5 uM incubated for 72 hrs by MTT assay; assay type: functional, cell-based
In short: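 ABCB1-expressing A2780/ADR cells given test compound at 1.0, 2.0, 3.5 or 5.0 μM with a doxorubicin series; MTT viability readout. Shift of doxorubicin concentration-effect curve compared against parental A2780. DMSO and medium define 0 and 100%; at least three independent experiments.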

| SMILES | inhibition [1] | Activity (NIH3T3) | also measured |
| --- | --- | --- | --- |
| COC(=O)/C(C#N)=C/c1cn(CC(=O)Nc2c(Cl)cccc2Cl)c2ccccc12 | inactive | Non-Toxic | – |
| O=C(O)C(=O)CBr [BROMOPYRUVATE] | – | – | inhibition at 72 h, 50 µM [2]: ≥ 90% |
| COC(=O)/C(C#N)=C/c1cn(CC(=O)Nc2cccc3ccccc23)c2ccccc12 | inactive | Non-Toxic | – |
| COc1cccc2c1C(=O)c1c(O)c3c(c(O)c1C2=O)C[C@@](O)(C(=O)CO)C[C@@H]3O[C@H]1C[C@H](N)[C@H](O)[C@H](C)O1 [DOXORUBICIN] | – | – | GI50 [3]: 802 nM |
| COC(=O)/C(C#N)=C/c1cn(CC(=O)Nc2cccnc2)c2ccccc12 | inactive | Non-Toxic | – |
| COC(=O)/C(C#N)=C/c1cn(CC(=O)Nc2ccc(F)cc2)c2ccccc12 | inactive | Non-Toxic | – |
| COC(=O)/C(C#N)=C/c1cn(CC(=O)Nc2ccc(Br)cn2)c2ccccc12 | inactive | Non-Toxic | – |
| COC(=O)/C(C#N)=C/c1cn(CC(=O)Nc2ccc(OC)cc2)c2ccccc12 | inactive | Non-Toxic | Activity (A549): inactive; GI50 [4]: 40 nM; GI50 [5]: 27.7 nM; GI50 [6]: 332 nM; GI50 [7]: 214 nM; GI50 [8]: 110 nM; GI50 [9]: 32.2 nM; Activity (A2780 ADR): Active |
| N#C/C(=C\c1ccc(O)cc1)C(=O)O [alpha-CYANO-4-HYDROXYCINNAMIC ACID] | – | Non-Toxic | – |
| COC(=O)/C(C#N)=C/c1cn(CC(=O)Nc2ccc3ccccc3c2)c2ccccc12 | inactive | Non-Toxic | – |
| COC(=O)/C(C#N)=C/c1cn(CC(=O)Nc2ccc(C)cn2)c2ccccc12 | inactive | Non-Toxic | Activity (A549): inactive; GI50 [4]: 38.6 nM; GI50 [5]: 25.4 nM; GI50 [6]: 516 nM; GI50 [7]: 165 nM; GI50 [8]: 32.4 nM; GI50 [9]: 12.9 nM; Activity (A2780 ADR): Active |
| COC(=O)/C(C#N)=C/c1cn(CC(=O)Nc2ccccc2)c2ccccc12 | inactive | Non-Toxic | – |
| COC(=O)/C(C#N)=C/c1cn(CC(=O)Nc2ccc(Cl)cc2)c2ccccc12 | inactive | Non-Toxic | – |
| COC(=O)/C(C#N)=C/c1cn(CC(=O)Nc2ccc(Br)cc2)c2ccccc12 | inactive | Non-Toxic | – |
| COC(=O)/C(C#N)=C/c1cn(CC(=O)Nc2cccc(OC)c2)c2ccccc12 | inactive | Non-Toxic | – |
| COC(=O)/C(C#N)=C/c1cn(CC(=O)Nc2ccccn2)c2ccccc12 | inactive | Non-Toxic | – |
| COC(=O)/C(C#N)=C/c1cn(CC(=O)Nc2ccccc2C)c2ccccc12 | inactive | Non-Toxic | – |
| COC(=O)/C(C#N)=C/c1cn(CC(=O)Nc2ccccc2OC)c2ccccc12 | inactive | Non-Toxic | – |
| COC(=O)/C(C#N)=C/c1cn(CC(=O)Nc2ccc(C)cc2)c2ccccc12 | inactive | Non-Toxic | – |
